Measured values from paper PMC4716540 (British Journal of Cancer, 2015).

Legend:
[1] = Plasma pharmacokinetics of KW-2478; type: in vivo, human
[2] = system: Hsp70 in peripheral blood mononuclear cells (PBMCs); test: Hsp70 levels in PBMCs by western blot as biomarker for Hsp90 inhibition; type: in vivo, human
Summary of the method: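 Patients with relapsed/refractory B-cell malignancies received the test compound by 1-h IV infusion on days 1–5 of a 14-day cycle (cohorts 14–176 mg m⁻², 3+3 design). Hsp70 was measured by western blot at an independent central laboratory, as change from baseline, and summarised descriptively by dose level.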

primary myeloma cells = conditions: in the presence of bone marrow stromal cells; ref Juliger et al, 2008; cited from earlier work
[3] = 14 mg m^–2 iv, day 1, n=3, mean±s.d.
[4] = 14 mg m^–2 iv, day 5, n=3, mean±s.d.
[5] = 28 mg m^–2 iv, day 1, n=3, mean±s.d.
[6] = 28 mg m^–2 iv, day 5, n=3, mean±s.d.
[7] = 47 mg m^–2 iv, day 1, n=3, mean±s.d.
[8] = 47 mg m^–2 iv, day 5, n=2, mean±s.d.
[9] = 71 mg m^–2 iv, day 1, n=3, mean±s.d.
[10] = 71 mg m^–2 iv, day 5, n=2, mean±s.d.
[11] = 99 mg m^–2 iv, day 1, n=3, mean±s.d.
[12] = 99 mg m^–2 iv, day 5, n=3, mean±s.d.
[13] = 132 mg m^–2 iv, day 1, n=6, mean±s.d.
[14] = 132 mg m^–2 iv, day 5, n=6, mean±s.d.
[15] = 176 mg m^–2 iv, day 1, n=6, mean±s.d.
[16] = 176 mg m^–2 iv, day 5, n=5, mean±s.d.

## CCc1c(O)cc(O)c(C(=O)c2ccc(OCCN3CCOCC3)c(OC)c2)c1CC(=O)N(CCOC)CCOC [KW-2478]
[1]; [3]
  AUC0–t: 819±403 ng h^–1 ml^–1
  AUC0–∞: 992±497 ng h^–1 ml^–1
  CL (total plasma clearance): 28.9±11.1 l h^–1
  Cmax: 645±306 ng ml^–1
  kel (elimination rate constant): 0.11 ± 0.01 h⁻¹
  t½ (terminal half-life): 6.05 ± 0.37 h
[1]; [4]
  AUC0–t: 844±445 ng h^–1 ml^–1
  Cmax: 656±342 ng ml^–1
[1]; [5]
  AUC0–t: 1935±848 ng h^–1 ml^–1
  AUC0–∞: 2353±1117 ng h^–1 ml^–1
  CL (total plasma clearance): 23.1±15.9 l h^–1
  Cmax: 1620±556 ng ml^–1
  kel (elimination rate constant): 0.11 ± 0.02 h⁻¹
  t½ (terminal half-life): 6.48 ± 0.96 h
[1]; [6]
  AUC0–t: 1639±768 ng h^–1 ml^–1
  Cmax: 1320±531 ng ml^–1
[1]; [7]
  AUC0–t: 2325±652 ng h^–1 ml^–1
  AUC0–∞: 2758±891 ng h^–1 ml^–1
  CL (total plasma clearance): 34.9±8.35 l h^–1
  Cmax: 1990±236 ng ml^–1
  kel (elimination rate constant): 0.11 ± 0.01 h⁻¹
  t½ (terminal half-life): 6.60 ± 0.69 h
[1]; [8]
  AUC0–t: 2334±532 ng h^–1 ml^–1
  Cmax: 1705±785 ng ml^–1
[1]; [9]
  AUC0–t: 2798±432 ng h^–1 ml^–1
  AUC0–∞: 3197±400 ng h^–1 ml^–1
  CL (total plasma clearance): 43.0±6.80 l h^–1
  Cmax: 2620±585 ng ml^–1
  kel (elimination rate constant): 0.11 ± 0.02 h⁻¹
  t½ (terminal half-life): 6.29 ± 0.93 h
[1]; [10]
  AUC0–t: 3681±497 ng h^–1 ml^–1
  Cmax: 2675±49.5 ng ml^–1
[1]; [11]
  AUC0–t: 4220±1251 ng h^–1 ml^–1
  AUC0–∞: 4826±1504 ng h^–1 ml^–1
  CL (total plasma clearance): 42.7±12.5 l h^–1
  Cmax: 3400±876 ng ml^–1
  kel (elimination rate constant): 0.12 ± 0.003 h⁻¹
  t½ (terminal half-life): 5.83 ± 0.14 h
[1]; [12]
  AUC0–t: 3673±932 ng h^–1 ml^–1
  Cmax: 2977±610 ng ml^–1
[1]; [13]
  AUC0–t: 6910±1864 ng h^–1 ml^–1
  CL (total plasma clearance): 35.0±9.99 l h^–1
  Cmax: 5410±1622 ng ml^–1
  kel (elimination rate constant): 0.12 ± 0.01 h⁻¹
  t½ (terminal half-life): 5.71 ± 0.61 h
[1]; [14]
  AUC0–t: 7262±1331 ng h^–1 ml^–1
  Cmax: 5972±940 ng ml^–1
[1]; [15]
  CL (total plasma clearance): 32.8±10.7 l h^–1
  Cmax: 6838±1961 ng ml^–1
  kel (elimination rate constant): 0.13 ± 0.01 h⁻¹
  t½ (terminal half-life): 5.43 ± 0.39 h
[1]; [16]
  AUC0–t: 8355±2496 ng h^–1 ml^–1
  Cmax: 6062±1411 ng ml^–1
[1]; 14–176 mg m^–2
  Mean t½, range across dose levels: 5.4 to 6.6 h
  Total CL, range of means across dose levels: 23.1–43.0 l h^–1
[1]; after end of infusion, rapid distribution phase and slower elimination phase
  Manner of plasma concentration decline: biphasic
[1]; days 1 and 5
  Mean Cmax and AUC values in relation to dose: increased linearly in relation to dose
[1]; once daily days 1–5
  Accumulation from days 1 to 5 (Cmax, AUC): no relevant accumulation
[1]; plasma, iv infusion over 1 h
  Terminal half-life: ~6 h
[2]; doses ⩾71 mg m^–2, 8 h after dosing on days 1 and 5
  Hsp70 induction above baseline in PBMCs: ≥ 25%
[2]; western blot
  Doses at which Hsp70 levels in PBMCs increased (target inhibition inferred): ≥ 71 mg m^–2
Primary myeloma cells
  Activity against primary myeloma cells: retained
